Laboratory results from ChEMBL document CHEMBL4680077, “Differentiation of skeletal osteogenic progenitor cells to osteoblasts with 3,4-diarylbenzopyran based amide derivatives: Novel osteogenic agents” (Eur J Med Chem, 2016).
Active and inactive are the calls of the source. No cut-off for these calls is given here.

Assays:
[1] = Acute toxicity in Swiss albino mouse assessed as monocyte count at 50 mg/kg, po measured after 7 days (reference value: 12.58 +/- 2.86 %); format: organism-based; conditions: in vivo, 168 h, time 7 day
[2] = AUC (0 to 24 hrs) in Sprague-Dawley rat at 1 mg/kg, po measured upto 24 hrs by LC-MS/MS analysis; format: ADME, organism-based; parameters: route oral, dose 1 mg/kg, time <=24; conditions: in vivo
Summary of the method: (§1)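 Female Sprague-Dawley rats (n = 4 per route), fasted overnight (12-14 h); 1 mg/kg orally in 0.25% CMC suspension, or an i.v. tail-vein bolus in DMSO-PEG400-ethanol-water (4:3:1:2). Retro-orbital blood was taken up to 24 h, and plasma was extracted with n-hexane (halofantrine IS). LC-MS/MS linear range 0.5-200 ng/mL. AUC0-24 was calculated by the linear trapezoidal rule, non-compartmental; mean ± S.D.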

[3] = Acute toxicity in Swiss albino mouse assessed as neutrophil count at 1000 mg/kg, po measured after 7 days (reference value: 41.50 +/- 4.08 %); format: organism-based; conditions: in vivo, 168 h, time 7 day
[4] = Acute toxicity in Swiss albino mouse assessed as tissue protein level at 1000 mg/kg, po measured after 7 days (reference value: 0.029 +/- 0.004 mg/ml); format: organism-based; conditions: in vivo, 168 h, time 7 day
[5] = Acute toxicity in Swiss albino mouse assessed as RBC count at 300 mg/kg, po measured after 7 days (Rvb =6.0 +/- 0.28 million/mm3); format: organism-based; conditions: in vivo, 168 h, time 7 day
[6] = Acute toxicity in Swiss albino mouse assessed as neutrophil count at 300 mg/kg, po measured after 7 days (reference value: 41.50 +/- 4.08 %); format: organism-based; conditions: in vivo, 168 h, time 7 day
[7] = Volume of distribution in Sprague-Dawley rat at 1 mg/kg, po measured upto 24 hrs by LC-MS/MS analysis; format: ADME, organism-based; conditions: in vivo
Summary of the method: (§2)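 Female Sprague-Dawley rats (n = 4), fasted overnight 12–14 h, dosed orally at 1 mg kg-1 as a 0.25% CMC suspension and fed 3 h post-dose. Retro-orbital blood was taken from 0.25 to 24 h. Plasma was hexane-extracted and assayed by LC-MS/MS. Cmax and Tmax were read from the data; other parameters came from non-compartmental analysis. Mean ± S.D.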

[8] = Acute toxicity in Swiss albino mouse assessed as SGOT level at 5 mg/kg, po measured after 7 days (reference value: 31.99 +/- 3.37 U/L); format: organism-based; conditions: in vivo, 168 h, time 7 day
[9] = Acute toxicity in Swiss albino mouse assessed as relative heart weight at 5 mg/kg, po measured after 7 days (reference value: 0.51 +/- 0.02 %); format: organism-based; conditions: in vivo, 168 h, time 7 day
Calvarial osteoblast [10] = experiment: Induction of osteoblast differentiation in mouse calvarial osteoblast assessed as increase in OCN mRNA expression at 1 pM incubated for 48 hrs by qPCR analysis; format: functional, cell-based
Summary of the method: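 Calvarial osteoblasts were treated at 1 pM for 24 and 48 h. Total RNA was extracted with TRIzol, and cDNA was made from 2 µg RNA. qPCR ran 40 cycles for BMP-2, RUNX-2, OCN and collagen type 1, with normalization to GAPDH. Mean ± SEM of three independent experiments.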

[11] = Acute toxicity in Swiss albino mouse assessed as creatinine level at 50 mg/kg, po measured after 7 days (reference value: 0.97 +/- 0.07 mg/dL); format: organism-based; conditions: in vivo, 168 h, time 7 day
[12] = Clearance in Sprague-Dawley rat at 1 mg/kg, po measured upto 24 hrs by LC-MS/MS analysis; format: ADME, organism-based; conditions: in vivo; summary of the method: as §2
[13] = Acute toxicity in Swiss albino mouse assessed as cholesterol level at 300 mg/kg, po measured after 7 days (reference value: 265.76 +/- 24.78 mg/dL); format: organism-based; conditions: in vivo, 168 h, time 7 day
[14] = Acute toxicity in Swiss albino mouse assessed as relative uterus weight at 5 mg/kg, po measured after 7 days (reference value: 1.63 +/- 0.71 %); format: organism-based; conditions: in vivo, 168 h, time 7 day
Calvarial osteoblast [15] = experiment: Induction of osteoblast differentiation in mouse calvarial osteoblast assessed as increase in ERalpha expression at 1 pM incubated for 48 hrs by Western blot analysis; format: functional, cell-based
Summary of the method: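 Calvarial osteoblasts at 60–70% confluence were treated ± compound for 48 h, with 100 pM E2 as positive control. Lysates (30 µg protein) were resolved on 10% SDS-PAGE, transferred to PVDF and probed for ER-α and ER-β with HRP secondaries and ECL detection. Bands were quantified by densitometry normalized to β-actin.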

[16] = Acute toxicity in Swiss albino mouse assessed as relative brain weight at 5 mg/kg, po measured after 7 days (reference value: 1.63 +/- 0.13 %); format: organism-based; conditions: in vivo, 168 h, time 7 day
[17] = Volume of distribution in Sprague-Dawley rat at 1 mg/kg, iv measured upto 24 hrs by LC-MS/MS analysis; format: ADME, organism-based; conditions: in vivo
[18] = Elimination rate constant in Sprague-Dawley rat at 1 mg/kg, iv measured upto 24 hrs by LC-MS/MS analysis; format: ADME, organism-based; conditions: in vivo
[19] = AUC (0 to 24 hrs) in Sprague-Dawley rat at 1 mg/kg, iv measured upto 24 hrs by LC-MS/MS analysis; format: ADME, organism-based; parameters: route intravenous, dose 1 mg/kg, time <=24; conditions: in vivo; summary of the method: as §1
[20] = Acute toxicity in Swiss albino mouse assessed as relative liver weight at 300 mg/kg, po measured after 7 days (reference value: 6.81 +/- 2.14 %); format: organism-based; conditions: in vivo, 168 h, time 7 day
[21] = Acute toxicity in Swiss albino mouse assessed as absolute brain weight at 5 mg/kg, po measured after 7 days (reference value: 0.37 +/- 0.02 g); format: organism-based; conditions: in vivo, 168 h, time 7 day
[22] = Clearance in Sprague-Dawley rat at 1 mg/kg, iv measured upto 24 hrs by LC-MS/MS analysis; format: ADME, organism-based; conditions: in vivo
Mus musculus [23] = experiment: In vivo osteogenic activity in ovariectomized BALB/c mouse assessed as increase in force required to break bone at 1 to 10 mg/kg, po via gavage administered for 1 month by TKC Muromachi bone strength testing method; format: functional, organism-based; conditions: dose 1-10 mg/kg, time 1.0 months
Summary of the method: (§3)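 Ovariectomized balb/c mice were gavaged with 1 or 10 mg kg-1 daily for one month. Bones were then tested on a bone strength tester for energy, stiffness and force to break. Mean ± SEM compared with the Ovx vehicle group.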

[24] = Acute toxicity in Swiss albino mouse assessed as relative ovary weight at 300 mg/kg, po measured after 7 days (reference value: 0.07 +/- 0.02 %); format: organism-based; conditions: in vivo, 168 h, time 7 day
[25] = Acute toxicity in Swiss albino mouse assessed as body weight at 1000 mg/kg, po observed on day 1 (reference value: 20.38 +/- 0.24 g); format: organism-based; conditions: in vivo, 24 h, time 1 day
[26] = Acute toxicity in Swiss albino mouse assessed as RBC count at 50 mg/kg, po measured after 7 days (Rvb =6.0 +/- 0.28 million/mm3); format: organism-based; conditions: in vivo, 168 h, time 7 day
Mus musculus [27] = experiment: In vivo osteogenic activity in ovariectomized BALB/c mouse assessed as increase in bone stiffness at 1 to 10 mg/kg, po via gavage administered for 1 month by TKC Muromachi bone strength testing method; format: functional, organism-based; conditions: dose 1-10 mg/kg, time 1.0 months; summary of the method: as §3
[28] = Acute toxicity in Swiss albino mouse assessed as relative ovary weight at 50 mg/kg, po measured after 7 days (reference value: 0.07 +/- 0.02 %); format: organism-based; conditions: in vivo, 168 h, time 7 day
[29] = Acute toxicity in Swiss albino mouse assessed as absolute heart weight at 5 mg/kg, po measured after 7 days (reference value: 0.12 g); format: organism-based; conditions: in vivo, 168 h, time 7 day
[30] = Acute toxicity in Swiss albino mouse assessed as relative liver weight at 5 mg/kg, po measured after 7 days (reference value: 6.81 +/- 2.14 %); format: organism-based; conditions: in vivo, 168 h, time 7 day

`CCCCN(C)C(=O)CCCCOc1ccc([C@H]2c3ccc(OC)cc3OC(C)(C)[C@@H]2c2ccccc2)cc1` gave an Activity [1] of 12.35%, an AUC(0-t) [2] of 114 ng·h/mL and an Activity [3] of 46.03%. The Activity [4] was 0.032 mg/mL, the Activity [5] was 7.31 million/mm3 and the Activity [6] was 41.54%. The Vd [7] was 5.822 L/kg, the Activity [8] was 33.05 U/L and the Activity [9] was 0.48%. For the same compound, the Activity (Calvarial osteoblast [10]) was “Active”, the Activity [11] was 0.8 mg/dL and the CL [12] was 18.3 mL/min/kg. The Activity [13] was 257.26 mg/dL, the Activity [14] was 1.77% and the Activity (Calvarial osteoblast [15]) was “inactive”. For the same compound, the Activity [16] was 1.46%, the Vd [17] was 5.61 L/kg and the k el at 24 h [18] was 5.47e-05 s⁻¹. It also gave an AUC(0-t) [19] of 852 ng·h/mL, an Activity [20] of 4.84% and an Activity [21] of 0.35 g. The clearance [22] was 18.4 mL/min/kg, the Activity (Mus musculus [23]) was “Active” and the Activity [24] was 0.29%. The Activity [25] was 18.42 g, the Activity [26] was 8.16 million/mm3 and the Activity (Mus musculus [27]) was “Active”. The Activity [28] was 0.33%, the Activity [29] was 0.12 g and the Activity [30] was 4.84%.
